Bioassay records: PubChem BioAssay, several laboratories
Only some compounds are listed: those with a hit (about 5.7% of all), similar ones and a draw of the others.
Mdm2 MdmX PPI: disrupts the human Mdm2-MdmX interaction. SaOS-2 split-luciferase Mdm2/MdmX complementation, luminescence. inhibition, % at 8 µM. 330,000 compounds, 3% hits. AID 485346;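 active = inhibition of at least 50% at 8 µM in the primary screen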
SKKanGAS inh: blocks kanamycin growth of S. pyogenes SKKanGAS strain | BacTiter-Glo, 6 h | inhibition, % at 7.5 µM | 300,000 compounds, 1.3% hits | AID 1662;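 active = mean replicate score, as percent of positive control median, at least 50; inconclusive = mean below 50 but one replicate at or above 50; inactive = mean and every replicate below 50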;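 note: strain carries kanamycin resistance gene driven by streptokinase promoter and grows in 40 µg/ml kanamycin; loss of luminescence reflects streptokinase promoter inhibition or plain growth inhibition; 0% = median of DMSO wells and 100% = positive control at its reference dose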
Beta apoptosis: beta cell apoptosis inhibition; protection from apoptosis, % (test concentration not listed); 300,000 compounds, 0.8% hits; INS-1E cytokine-induced death, ATP luminescence, 48 h; percent of positive-control rescue, neutral wells zero;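 active = Every replicate reaches about 75%, or at least half do and their mean reaches it too, limit read from the data; inconclusive = At least half of replicates reach the limit but their mean does not; inactive = Under half of replicates reach the limit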;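 note: 0% = cytokine-treated negative control wells and 100% = positive control rescue; higher means more ATP so stronger rescue from cytokine killing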
CSC inhib: cancer stem cell inhibition; cancer stem cell-like cells viability, luminescence; inhibition, % at 7.5 µM; 300,000 compounds, 1.1% hits; in the data active = inhibition above about 75%; inconclusive = no clear call, values can overlap the other calls; tested in HMLE shEcad cells
Calb FLC: affects C. albicans growth with fluconazole; C. albicans CaCi-2 (fluconazole-resistant clinical isolate) + fluconazole, Alamar Blue growth, 48 h; growth inhibition, % (concentration not given with the values); 300,000 compounds, 0.57% hits;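 active = growth inhibition above about 58% in most replicates, limit read from the data, passing the limit was not always enough; inconclusive = exactly half the replicates above a set limit; inactive = most replicates below a set limit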;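 note: all wells also contain fluconazole at 8 µg/ml as a sub-toxic cotreatment; 0% = median of DMSO wells and 100% = median of geldanamycin control wells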
T cruzi repl: blocks replication of Trypanosoma cruzi; T. cruzi beta-gal in NIH3T3, luminescence, 90 h; inhibition, % (no concentration beside the values); 300,000 compounds, 1.4% hits;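 active = mean inhibition across valid replicates above about 55%, limit read from the data; inconclusive = mean below that limit but half or more replicates reach it; inactive = mean below it, under half of replicates reach it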;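 note: signal also drops with host cell toxicity which is not excluded here; 0% = plate median of DMSO wells and 100% = zero luminescence signal; higher percent means less beta-gal luminescence so fewer parasites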
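Assay system: NIH/3T3 host cells with β-galactosidase reporter T. cruzi; input: 5,000 host fibroblasts per well; compound: single 50 nL compound addition per well in DMSO; timing: ≥90 h infection period, 3 h prior cell attachment; measured by: GalScreen β-gal luminescence, detergent lysis, 60 min; evaluation: percent inhibition of parasite-derived β-gal signal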
* marks the source's active call; other numbers are inactive results.

What do the screens show for `Cc1ccc(-n2nc(C)c(C(=O)Nc3cccc(C(=O)NC4CC4)c3)n2)c(C)c1`?
Mdm2 MdmX PPI: 23.3; Beta apoptosis: -3.3; CSC inhib: 1.3

How did O=C(Nc1ccc2c(c1)OCO2)c1cc(C2CC2)on1 do in these assays?
Mdm2 MdmX PPI: -65.9; SKKanGAS inh: -4.5; Beta apoptosis: 7.3; CSC inhib: 98.1*; Calb FLC: 0.0; T cruzi repl: -8.2

Results for O=[N+]([O-])c1ccc(-c2ccc(C=Nc3cccc4ccccc34)o2)cc1 ?
Mdm2 MdmX PPI: 19.2; SKKanGAS inh: 1.6; Beta apoptosis: 1.6; CSC inhib: 11.0; Calb FLC: -5.2; T cruzi repl: -13.1

Results for Cc1cc(C(C#N)c2cccc(Cl)c2)n2ncnc2n1 (stereo unspecified) ?
Mdm2 MdmX PPI: 23.8; SKKanGAS inh: 5.2; Beta apoptosis: 8.0; CSC inhib: 23.2; Calb FLC: 95.6*; T cruzi repl: -5.0

What do the screens show for `CCc1ccc(OCCNC(=O)c2ccccc2SCc2ccc(F)cc2)cc1`?
Mdm2 MdmX PPI: 17.2; SKKanGAS inh: 17.0; Beta apoptosis: 2.9; CSC inhib: 23.5; Calb FLC: 1.0; T cruzi repl: 56.7*

How did COc1cc(OC)cc(-c2c(C#Cc3ccsc3)c3cc(-c4ccc5c(c4)OCCO5)ccc3n2C)c1 do in these assays?
Mdm2 MdmX PPI: -8.6; Beta apoptosis: 3.3; CSC inhib: 0.3

What do the screens show for `Cc1nn(-c2cc(N3CCCC3)ccc2[N+](=O)[O-])c(=O)c2ccccc12`?
Mdm2 MdmX PPI: 4.4; SKKanGAS inh: 15.9; Beta apoptosis: 5.9; CSC inhib: 2.6; Calb FLC: -1.8; T cruzi repl: 2.5

How did O=C(O)c1ccc(Cn2ccc3ccccc32)o1 do in these assays?
Mdm2 MdmX PPI: 26.8; SKKanGAS inh: 14.6; CSC inhib: -15.6; Calb FLC: -15.0; T cruzi repl: -12.2

Results for CN1CCC(=C(c2ccc(Cl)cc2)c2ccccn2)CC1 ?
Mdm2 MdmX PPI: -6.2; SKKanGAS inh: -1.2; Beta apoptosis: 2.4; CSC inhib: -9.0; Calb FLC: -2.3; T cruzi repl: 69.0*

How did Nc1nc(Nc2cccc(Cl)c2)nc(NCc2ccco2)c1[N+](=O)[O-] do in these assays?
Mdm2 MdmX PPI: 29.6; SKKanGAS inh: 74.7*; Beta apoptosis: -3.7; CSC inhib: 70.8; Calb FLC: 1.8; T cruzi repl: 25.5

Results for CCOC(=O)C1=C(COC(=O)CCNS(=O)(=O)c2ccc(NC(C)=O)cc2)NC(=O)NC1C (stereo unspecified) ?
Mdm2 MdmX PPI: -17.0; SKKanGAS inh: -3.2; Beta apoptosis: -1.8; CSC inhib: 7.9; Calb FLC: 2.1; T cruzi repl: -5.0

What do the screens show for `O=C(N/N=C/c1cccs1)c1ccc2ccccc2c1`?
Mdm2 MdmX PPI: 25.2; SKKanGAS inh: -3.8; Beta apoptosis: 3.4; CSC inhib: 2.5; Calb FLC: -6.7; T cruzi repl: -12.9

How did O=C(NCCc1ccncc1)Nc1cccc(Cl)c1 do in these assays?
Mdm2 MdmX PPI: -30.1; SKKanGAS inh: 2.7; Beta apoptosis: -6.0; CSC inhib: 10.4; Calb FLC: -8.0; T cruzi repl: 7.5

What do the screens show for `CC(C)=CCc1c(O)ccc2c1OC(c1ccc(O)c(O)c1)CC2=O` (stereo unspecified)?
Mdm2 MdmX PPI: 7.3; SKKanGAS inh: 4.1; Beta apoptosis: 0.0; CSC inhib: 45.3; Calb FLC: -17.0; T cruzi repl: -21.7

What do the screens show for `COc1cc(OC)c(NC(=S)NCc2ccccc2)cc1Cl`?
Mdm2 MdmX PPI: -9.4; Beta apoptosis: -3.8; CSC inhib: -17.2; Calb FLC: 125.5*

Results for O=C(NNC(=S)NCc1ccccc1)c1ccccc1OC(F)F ?
Mdm2 MdmX PPI: -10.6; SKKanGAS inh: -0.8; Beta apoptosis: -16.7; CSC inhib: 10.8; Calb FLC: 13.8; T cruzi repl: -0.6

Results for COc1ccc(SCC(=O)c2cc(C)c(OC(=S)N(C)C)c(C)c2)cc1 ?
Mdm2 MdmX PPI: -50.9; SKKanGAS inh: 27.4; Beta apoptosis: 7.7; CSC inhib: -13.7; Calb FLC: 2.9; T cruzi repl: 11.2

How did Cc1sc2ncnc(NCC(O)c3ccc([N+](=O)[O-])cc3)c2c1C (stereo unspecified) do in these assays?
Mdm2 MdmX PPI: 7.3; SKKanGAS inh: 0.6; Beta apoptosis: 79.2*; CSC inhib: -6.7; Calb FLC: 24.1; T cruzi repl: 25.9

What do the screens show for `Cc1nc2ccsc2c(=O)n1-c1cccc(Cl)c1`?
Mdm2 MdmX PPI: 22.7; SKKanGAS inh: -2.0; CSC inhib: -4.3; Calb FLC: -8.4; T cruzi repl: -16.0

Results for COC(=O)c1ccc(N/N=C/c2cc([N+](=O)[O-])cc(OC)c2O)cc1 ?
Mdm2 MdmX PPI: 19.2; SKKanGAS inh: 7.5; Beta apoptosis: 2.8; CSC inhib: 14.0; Calb FLC: -39.9; T cruzi repl: 28.2

How did COc1ccc(NC(=O)CSc2nnc(N)s2)cc1S(=O)(=O)N1CCCCC1 do in these assays?
Mdm2 MdmX PPI: 27.1; Beta apoptosis: -1.1; CSC inhib: -15.3

What do the screens show for `O=C(COc1ccccc1-c1ccccc1)N/N=C/c1ccncc1`?
Mdm2 MdmX PPI: 4.8; SKKanGAS inh: 3.2; Beta apoptosis: -5.1; CSC inhib: -12.3; Calb FLC: 13.7; T cruzi repl: 11.5

What do the screens show for `Oc1ccc(N2CCN(c3ncnc4sc(-c5ccccc5)cc34)CC2)cc1`?
SKKanGAS inh: 33.2; Calb FLC: 100.2*; T cruzi repl: 58.3*

Results for Cn1c(-c2c(N)n(-c3ccccc3)c3nc4ccccc4nc23)nc2ccccc21 ?
SKKanGAS inh: -19.1; Beta apoptosis: -1.0; CSC inhib: 4.3; Calb FLC: 15.3; T cruzi repl: 52.3

How did CC(C)(C)OC(=O)NCCCC[C@H](NC(=O)c1nc[nH]c1C(=O)NC(c1ccccc1)c1ccccc1)C(=O)OC(C)(C)C do in these assays?
Mdm2 MdmX PPI: 37.7; SKKanGAS inh: 27.4; Beta apoptosis: 23.8; CSC inhib: 34.7; Calb FLC: -1.8; T cruzi repl: 56.5*

What do the screens show for `CCNS(=O)(=O)c1ccc(CCC(=O)N2CCC(C)CC2)cc1`?
Mdm2 MdmX PPI: 2.8; SKKanGAS inh: 1.3; Calb FLC: 1.9; T cruzi repl: 5.0

Results for COc1ccc(N2CCN(C(=O)COC(=O)c3ccc(OC(F)F)cc3)CC2)cc1 ?
Mdm2 MdmX PPI: 5.0; Beta apoptosis: -0.5; CSC inhib: -6.1

Results for S=C(NCCN1CCOCC1)NC1CCCC1 ?
Mdm2 MdmX PPI: -11.2; SKKanGAS inh: -9.0; Beta apoptosis: -4.1; CSC inhib: -0.2; Calb FLC: 51.0*; T cruzi repl: 3.3
